Assay outcomes (PubChem)
Rows were chosen to be rich in hits. Some 3.1% of all compounds tested hit in one or more screens of this group.
RBBP9 inh – human RBBP9 inhibitors, primary screen, biochemical, fluorescence polarization, FP-Rh probe, HTS | recombinant RBBP9 | inhibition, % at 7.94 µM | Serine hydrolase RBBP9 (Homo sapiens), O75884 | 220,000 tested, 0.2% active;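 active means inhibition above the campaign mean of all tested compounds plus 3 SD, cut at about 14% in these data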;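 further: plate controls were DMSO wells with RBBP9 for no effect and wells lacking RBBP9 protein for full effect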
Target sequence (O75884 whole entry, looked up): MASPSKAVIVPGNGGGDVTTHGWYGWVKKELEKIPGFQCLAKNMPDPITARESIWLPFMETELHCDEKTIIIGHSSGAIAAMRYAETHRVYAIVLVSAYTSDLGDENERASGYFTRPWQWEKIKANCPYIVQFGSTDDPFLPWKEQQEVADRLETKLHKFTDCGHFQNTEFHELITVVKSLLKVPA
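Measured by: FP readout at 525/598 nm; material: recombinant human RBBP9; also added: Serine-hydrolase probe FP-Rh, 375 nM pre-mixing; medium: Tris buffer pH 8.0, NaCl, Pluronic; replication: one well per compound; doses: one concentration, 7.94 µM nominal, 0.794% DMSO; timing: preincubation 30 min plus labeling 45 min at 25 °C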
UHRF1 MBD2 ctr – UHRF1 methylated DNA binding inhibitors, primary screen, counter-screen for MBD2 inhibitor project, biochemical, TR-FRET, human UHRF1, single concentration. E3 ubiquitin-protein ligase UHRF1 (Homo sapiens), Q96T88. UHRF1 binding to methylated oligo. inhibition, % at 4.4 µM. 370,000 tested, 0.75% active; in the data active means inhibition above about 21%;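 further: UHRF1 SRA domain binding a hemimethylated CpG hairpin DNA probe; 0% = median of test compound wells and 100% = reference inhibitor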
ABHD5-PLIN5 inh – ABHD5-PLIN5 interaction inhibitors, primary screen, cell lysate, split luciferase complementation, luminescence | inhibition, % at 4 µM | Split G. princeps luciferase complementation, 4 h | Perilipin-5 (Homo sapiens) + 1-acylglycerol-3-phosphate O-acyltransferase ABHD5 (Homo … | 360,000 tested, 0.78% active;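 active means inhibition above the mean inhibition across every tested compound plus 3 SD, cut at about 22% in these data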;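 further: 0% = DMSO only wells and the 100% control is not disclosed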
LEDGF integ inh – blockers of LEDGF/p75-dependent integrase strand transfer – biochemical, TR-FRET, high throughput, primary screen; TR-FRET IN-LEDGF/p75 DNA integration, Eu/Cy5; inhibition, % at 3.7 µM; HIV-1 integrase (with human LEDGF/p75); 370,000 tested, 0.64% active;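 active means inhibition above the screen-wide mean plus 3 SD, cut at about 13% in these data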;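 further: signal is the Cy5 over europium emission ratio at 671 and 618 nm; 0% = plate median of compound wells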
MBD2 DNA inh – inhibitors of MBD2 binding to methylated DNA, primary screen, biochemical, TR-FRET, DNA-binding domain, human; MBD2 binding to methylated oligonucleotide; 370,000 tested, 0.31% active; Methyl-CpG-binding domain protein 2 (Homo sapiens), Q9UBB5; inhibition, % at 4.4 µM; in the data active means inhibition above about 13%
PRMT1 inh – PRMT1 methyltransferase inhibitors, primary screen, biochemical, fluorescence polarization. Protein arginine N-methyltransferase 1 (Homo sapiens), Q99873. recombinant PRMT1, activity-based probe fluorescence polarization. inhibition, % at 2.79 µM. 370,000 tested, 1.3% active. AID 652257, 2013;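 active means inhibition above about 21% made by adding two undisclosed values, limit read from the data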
Target sequence (Q99873 whole entry, looked up): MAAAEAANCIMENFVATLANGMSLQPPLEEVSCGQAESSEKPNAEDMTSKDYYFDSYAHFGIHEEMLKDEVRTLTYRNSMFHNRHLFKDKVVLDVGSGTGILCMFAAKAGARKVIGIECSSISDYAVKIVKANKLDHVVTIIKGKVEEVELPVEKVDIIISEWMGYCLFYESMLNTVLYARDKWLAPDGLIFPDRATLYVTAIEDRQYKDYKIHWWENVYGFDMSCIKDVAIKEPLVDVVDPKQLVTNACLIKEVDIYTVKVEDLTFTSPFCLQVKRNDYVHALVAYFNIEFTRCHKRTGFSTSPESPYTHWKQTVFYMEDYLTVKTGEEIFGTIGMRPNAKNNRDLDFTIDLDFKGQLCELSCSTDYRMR
Numbers without * were called inactive; . = no result shown; ! = a repeat was not active.

SMILES	RBBP9 inh	UHRF1 MBD2 ctr	ABHD5-PLIN5 inh	LEDGF integ inh	MBD2 DNA inh	PRMT1 inh
Cc1ccc(-c2nnc(SCC(=O)Nc3ccc4c(c3)OCCO4)n2-c2ccc(Cl)cc2)cc1	.	-3.4	.	2.5	-2.7	-6.0
COc1ccc(C(=O)NCC2CCN(C(=O)C(=O)c3cc4ccccc4o3)CC2)cc1	.	-0.8	.	-0.4	-2.6	-2.6
Cc1cc(-c2csc(NC(=O)c3ccc(C#N)cc3)n2)c(C)n1Cc1ccco1	-7.4	56.9*	12.6	67.8*	22.0*	37.2*
Cc1nc(SC2CC(=O)N(c3cc(Cl)cc(Cl)c3)C2=O)nc2c1CCCC2 (configuration not stated)	-7.1	2.9	-6.6	4.4	1.9	24.1*
O=C(CCc1ccccc1-c1ccccc1CCNC(=O)c1ccccc1)NCc1ccccc1	.	-0.5	.	3.5	-4.9	1.7
CN(CC#CC1(O)c2ccccc2-c2ccccc21)Cc1ccccc1	-0.8	22.8*	0.6	2.5	10.1	-0.5
Cc1ccc2nc(-c3ccco3)c(CC(C)(C)C)n2c1	.	22.6*	3.1	10.3	-0.4	7.9
Cc1ccc(-c2csc(=S)[nH]2)cc1	-11.1	0.2	-14.7	-6.6	1.2	22.4*
O=C(CN1CCN(c2ccccc2)CC1)NCc1ccc(F)cc1	.	4.0	-8.3	-0.1	4.5	4.1
CCc1nnc(NC(=O)CSc2sc3c(O)cc(=O)[nH]c3c2C#N)s1	.	35.3*	0.0	12.5	13.2*	41.6*
COc1cc(CNn2cn[nH]c2=S)cc(Br)c1OCc1ccccc1F	0.5	-0.1	-9.2	0.0	0.4	23.7*
CC(C)CCNC(=O)C1(C)CCN1Cc1ccc2ccccc2c1 (configuration not stated)	.	34.0*	4.7	2.9	1.8	1.2
O=C(CCCC(=O)N/N=C\c1ccccn1)N/N=C\c1ccccn1	-7.3	-1.9	7.5	-0.9	-5.0	1.2
Cc1ccc(NC(=O)N2CCC(N(C)CCC(C)C)CC2)cc1F	.	-3.3	.	-2.9	2.0	-1.0
COC(=O)c1ccc2nc(-c3cccc(Br)c3)c(Cc3ccccc3OC)n2c1	.	10.7	-3.2	0.9	6.2	-1.9
COc1ccc(CCNC(=O)/C=C/c2ccco2)cc1	.	-0.1	7.3	3.8	-2.1	6.1
COc1ccc(CC(=O)Nn2c(-c3ccccc3)nc3ccccc3c2=O)cc1	-6.3	-1.7	5.2	2.5	-2.8	-0.7
COC(=O)CC1OCC=C2CN3CCC45C6=CC(=O)C(=O)C([N+](=O)[O-])=C6NC4C1C2CC35 (configuration not stated)	.	19.5	-35.9	-2.7	16.1*	29.8*
CCCCNS(=O)(=O)CC1NCc2ccc(C)cc21 (configuration not stated)	.	-4.9	.	-3.8	-5.4	3.1
CCOC(=O)N1CCN(CCC(=O)c2ccc(Cl)cc2)CC1	-10.0	-0.4	0.7	-5.0	-4.0	1.0
CCOC(=O)CCCCCC(=O)Nc1ccc2c(c1)C(=O)N([C@H](C)CO)C[C@@H](C)[C@@H](CN(C)S(=O)(=O)c1ccc(C)cc1)OCCCC[C@H](C)O2	.	18.5	.	-0.3	3.9	-2.4
O=C(COc1ccc(Br)cc1)NNC(=O)c1cc(S(=O)(=O)N2CCOCC2)ccc1Cl	.	-1.6	3.5	35.3*	-3.0	-3.4
CCOC(=S)SCC(=O)Nc1nc(-c2ccccc2)cs1	-10.0	-4.0	-12.8	-2.7	-2.0	26.1*
CC(=O)c1cccc(NC(=O)C2(c3ccccc3)CC2(Cl)Cl)c1 (configuration not stated)	2.1	25.2*	2.4	-0.9	3.8	-0.7
CCN1CCN(Cc2ccc(NC(=O)c3cc(NC(=O)C(=O)c4c[nH]c5ccccc45)cc(OC)c3)cc2C(F)(F)F)CC1	.	1.4	22.4*!	-1.5	-6.4	0.1
SMILES	RBBP9 inh	UHRF1 MBD2 ctr	ABHD5-PLIN5 inh	LEDGF integ inh	MBD2 DNA inh	PRMT1 inh
Cc1ccccc1N1CCN(c2ccccc2NC(=O)/C=C\C(=O)O)CC1	.	1.9	5.5	3.7	-5.0	-1.5
Cc1ccc(Cc2c(-c3ccccc3)nc3ccc(Br)cn23)cc1	.	21.6*	-5.7	0.6	6.8	-1.4
CC(C)(C)OC(=O)C[C@@H]1C/C=C\C[C@@H](CC(=O)NCCO)C(=O)NCCOC1=O	.	1.6	6.6	17.8*	-1.2	-0.9
CSc1ccc(/C=C/C(=O)c2ccc(NC(=O)C(C)C)cc2)cc1	-17.2	0.4	22.7*	-2.8	-0.8	0.7
CC1(C(=O)Nc2ccc(Cl)c(Cl)c2)CCN1C(=O)C1CCCCC1 (configuration not stated)	.	22.1*	-12.2	1.7	-0.4	1.1
Cc1ccc(-c2c(C(=O)NCC(C)C)oc(=O)c3ccccc23)cc1	.	0.4	.	-1.4	-2.7	1.7
O=C(CCc1ccccc1)Nc1cccnc1Cl	1.9	0.7	-0.8	2.8	-0.9	-0.7
N#Cc1ccc(-c2nc3ccc(Br)cn3c2Cc2ccccc2)cc1	.	22.2*	-5.1	-4.7	7.1	3.7
COc1ccc(N)c2c1C(=O)c1ccccc1C2=O	-7.2	-13.7	6.4	-2.8	-9.3	-1.4
Cc1ccc(Cl)cc1NC(=O)CSc1sc2c(O)cc(=O)[nH]c2c1C#N	.	6.1	-2.8	1.8	4.9	15.0
COC/C=C/C1=CC2=CC(=O)C(C)(OC(=O)c3cnc4ccccc4n3)C(=O)C2=CN1CCOC (configuration not stated)	.	-2.1	-6.4	4.2	-4.6	0.4
COc1ccc2noc3c2c1C(=O)c1ccccc1-3	.	-8.4	-1.3	9.4	-7.0	157.4*
CCOC(=O)[C@@]12CCC3=C1N(CCC3)C(=O)[C@H](CC(=O)NCC1CCCCC1)C2	.	0.5	.	4.3	-3.8	-2.6
O=C1COc2ccc(S(=O)(=O)CCC(=O)N3CCN(c4cccc(Cl)c4)CC3)cc2N1	.	-2.1	10.4	-2.5	0.2	-3.2
CCC(C(=O)O)N1C(=O)/C(=C/c2cccn2C)SC1=S (configuration not stated)	3.2	-16.4	5.3	7.8	-17.8	-31.1
CC(=O)Nc1ccc(-c2csc(NCc3ccccc3)n2)cc1	-6.2	1.2	1.0	6.2	-1.4	-2.8
CCN(CCn1cccn1)C(=O)c1cc(COc2cc(C)ccc2C)on1	.	30.7*	2.8	1.2	-0.8	0.2
CCN(CC)C(=S)Sc1c(-c2ccccc2)c2cc(Cl)ccc2[nH]c1=O	-2.3	-17.4	10.3	1.3	-3.4	24.3*
